Here are results for 8 molecules from ChEMBL document CHEMBL5032497, “Rational Alteration of Pharmacokinetics of Chiral Fluorinated and Deuterated Derivatives of Emixustat for Retinal Therapy” (J Med Chem, 2021).

System in the first data set: not listed separately
Briefly: Drug distribution in wild type BL/6J mouse eyes measured at 380 nM, IP administered single dose per eye after 3 hrs by LC-MS/MS electrospray ionization fragmentation spectra method. The data set is classed as ADME, tissue-based. The following applies: in vivo, 0.38 µM. The gist of the method: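 Eight-week-old BL/6J mice got one i.p. dose of 380 nmol in 50 μL DMSO and were sacrificed at 3 h, 1 day or 7 days. Both eyes were homogenized in acetonitrile, and the extract was dried and reconstituted in 50% methanol/water. Analysis was by C18 LC-MS/MS with ESI and a formic acid/acetonitrile gradient.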
`NCCC(O)c1cccc(OCC2CCC(F)(F)CC2)c1` (centres undefined) displayed a Drug uptake of 176 pmol. In the case of `CCCC(CCC)COc1cc([C@H](O)CCN)ccc1F`, the Drug uptake result is reported as “Not Active”.

For `NCCC(O)c1ccc(F)c(OCC2CCCCC2)c1` (centres undefined), the Drug uptake result is “Not Active”.

A further data set deals with Retinoid isomerohydrolase (Bos taurus, UniProt Q28175). Briefly: Inhibition of RPE65 in bovine retinal pigment epithelium microsomes assessed as decrease of 11-cis-retinol using trans-retinol measured after 1 hr by normal phase HPLC analysis. Set-up: species or system Retina, Microsome.
Sequence of Retinoid isomerohydrolase (Q28175 whole entry): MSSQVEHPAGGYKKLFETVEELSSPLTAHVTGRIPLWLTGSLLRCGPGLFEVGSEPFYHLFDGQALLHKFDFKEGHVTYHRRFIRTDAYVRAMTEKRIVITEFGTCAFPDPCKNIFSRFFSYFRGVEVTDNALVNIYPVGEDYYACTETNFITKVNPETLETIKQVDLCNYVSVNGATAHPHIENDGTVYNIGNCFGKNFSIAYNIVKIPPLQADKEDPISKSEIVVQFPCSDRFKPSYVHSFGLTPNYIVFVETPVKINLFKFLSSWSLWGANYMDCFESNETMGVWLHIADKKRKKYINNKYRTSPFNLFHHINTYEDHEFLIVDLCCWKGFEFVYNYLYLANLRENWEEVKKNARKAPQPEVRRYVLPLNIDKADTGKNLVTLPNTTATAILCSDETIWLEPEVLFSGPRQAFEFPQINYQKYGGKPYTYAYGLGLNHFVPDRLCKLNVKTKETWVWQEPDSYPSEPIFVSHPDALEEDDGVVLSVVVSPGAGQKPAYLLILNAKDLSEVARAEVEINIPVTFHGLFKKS
Settings: not given; call rule not given here
What is called IC50 is the concentration at which inhibition is half-maximal. Turning to `CCCC(CCC)COc1cccc(C(O)CCN)c1F` (racemic), the IC50 was found to be 287 nM. The same measure, in the same setting: the value for `CCCC(CCC)COc1cc(F)cc(C(O)CCN)c1` (racemic; 25) was 295 nM. Regarding `CCCC(CCC)COc1cc(F)cc(C(O)CCN)c1` (racemic; 26), the IC50 was determined as 184 nM. Same read-out and setting: the value for `CCCC(CCC)COc1ccc(F)c(C(O)CCN)c1` (racemic; 27) was 157 nM; that for `CCCC(CCC)COc1ccc(F)c(C(O)CCN)c1` (racemic; 28) was 132 nM.

System in another data set: not listed separately
The data set can be described thus: Drug distribution in wild type BL/6J mouse eyes measured at 380 nM, IP administered single dose per eye after 7 days by LC-MS/MS electrospray ionization fragmentation spectra method. It is filed as ADME, tissue-based. The following applies: in vivo, 168 h, 0.38 µM, time 7 day. The gist of the method:
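Eight-week-old BL/6J mice got one i.p. dose of 380 nmol in 50 μL DMSO and were sacrificed at 3 h, 1 day or 7 days. Both eyes were homogenized in acetonitrile, and the extract was dried and reconstituted in 50% methanol/water. Analysis was by C18 LC-MS/MS with ESI and a formic acid/acetonitrile gradient. The transition monitored was water loss (−18 Da), or −47 Da for one analog.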
`NCCC(O)c1cccc(OCC2CCC(F)(F)CC2)c1` (centres undefined) came in with a Drug uptake of 21 pmol.
